# Experimental data taken from ChEMBL document CHEMBL1921719, “Synthesis and activity study of phosphonamidate dipeptides as potential inhibitors of VanX” (Bioorg Med Chem Lett, 2011).
# Key:
# [1] = tested on: Staphylococcus aureus; experiment: Antibacterial activity against methicillin-resistant Staphylococcus aureus isolate 1 after 24 hrs by macrodilution broth method; type: functional; settings: isolate 1, 24 h
# Summary of the method: (§1)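 CLSI tube macrodilution broth method, with MIC as the read-out. Test strains were S. aureus ATCC 25923 and two clinical MRSA isolates. Cultures of about 10⁸ CFU/ml in Mueller–Hinton medium and phosphonamidate (2 mM stock in ddH₂O) were added in sequence to a vancomycin dilution series from 128 down to 0.125. Tubes were incubated for 24 h at 37 °C.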
# [2] = tested on: Staphylococcus aureus; experiment: Antibacterial activity against Staphylococcus aureus ATCC 25923 after 24 hrs by macrodilution broth method; type: functional; settings: ATCC 25923, 24 h; summary of the method: as §1
# [3] = tested on: Staphylococcus aureus; experiment: Antibacterial activity against methicillin-resistant Staphylococcus isolate 2 after 24 hrs by macrodilution broth method; type: functional; settings: isolate 2, 24 h; summary of the method: as §1
# [4] = Inhibition of VanX using D-Ala-D-Ala as substrate preincubated for 30 mins before substrate addition measured after 150 secs by UV-Vis spectrometry
# Summary of the method: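 The enzyme was recombinant VanX, expressed as an MBP fusion in E. coli BL21(DE3) at 30 °C with 1 mM IPTG induction for 75 min. It was purified on amylose resin, eluted with 20 mM Tris pH 7.6, 10 mM maltose and 200 mM NaCl. Thrombin then cleaved off the MBP, followed by a Q-Sepharose step. IC₅₀ was determined by a previously reported method.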
# [5] = Partial competitive inhibition of VanX
# [6] = tested on: Staphylococcus aureus; experiment: Antibacterial activity against Staphylococcus aureus ATCC 25923 after 24 hrs by macrodilution broth method relative to untreated control; type: functional
SMILES,MIC [1] [µg/mL],MIC [2] [µg/mL],MIC [3] [µg/mL],IC50 [4] [µM],Ki [5] [µM],fold change (FC) [6]
C[C@H](N)P(=O)(O)N[C@H](C)C(=O)O,1,2,2,700,36,–
C[C@H](N)P(=O)(O)NCC(=O)O,1,0.25,1,390,–,8
C[C@H](N)P(=O)(O)N[C@H](Cc1ccccc1)C(=O)O,1,2,2,4130,–,–
CC(C)[C@@H](NP(=O)(O)[C@H](C)N)C(=O)O,1,2,2,1120,–,–
CC(C)C[C@@H](NP(=O)(O)[C@H](C)N)C(=O)O,1,2,2,2820,–,–
